Sampled rows, rich in hits. Any-hit rate of the full collection: about 2.6%.
RAD52 inh: inhibitors of human RAD52 DNA annealing; P43351; inhibition, % at 18.7 µM; recombinant RAD52 DNA annealing, FRET fluorescence; hit rate 0.46% among 360,000; AID 651710;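 active means every replicate showing at least 50% inhibition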
AF4-AF9 inh: inhibitors of human MLL-AF4/AF9 interaction. P42568. AlphaScreen, biotin-AF4 peptide binding to FLAG-AF9. inhibition, % at 10 µM. hit rate 0.47% among 350,000. AID 651704;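 active means every replicate reaching a set inhibition limit, whatever the replicate mean, cut at about 25% in these data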
E-selectin induc: induces E-selectin expression in human endothelial cells. HUVEC E-selectin immunofluorescence imaging; normalized: neutral wells 0, TNF-alpha wells 100. P16581. AID 686992. hit rate 0.37% among 260,000. activation, % at 7.58 µM;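 active means mean E-selectin-positive cell signal at least 10% of the positive control, reached in at least 60% of replicates, without over 20% cell loss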
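Assay system: HUVEC primary endothelial cells. Input: 3,000 HUVEC seeded per well. Doses: one compound dose added by pin transfer. Read-out basis: % PE-positive cells. Benchmarks: TNF-alpha high, DMSO low. Detection: immunofluorescence imaging. Buffer or medium: EGM-2, gelatin.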
Ecoli rRNA inh: inhibits bacterial ribosomal RNA function over humanized ribosomes | E. coli WT GFP vs humanized-ribosome RFP mutants, fluorescence, 24 h; hits give low values; DMSO median 0, no signal -100 | GFP signal change (wild-type ribosome), % (test concentration not listed) | hit rate 1.6% among 350,000;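 active means significant combined selectivity score with lowered wild-type GFP, culture density cut under 30%, mutant RFP and density less affected; inactive means any of these conditions unmet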
INS-1E GSIS act: primary screen for activators of insulin secretion dependent on glucose, INS-1E cells, GLuc reporter luminescence; hit rate 0.61% among 370,000; AID 743287; activation, % at 16.6 µM; INS-1E GLuc reporter insulin secretion, 2-3 h;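 active means lowest replicate activation of at least 40%, so every replicate reaches that level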
RAD54 branch: inhibitors of human RAD54 branch migration; Q92698; RAD54 Holliday junction branch migration, FAM/BHQ fluorescence; inhibition, % at 10.4 µM; hit rate 0.14% among 360,000;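 active means mean normalized replicate activity at least 40 and at least half of replicates scoring 40 or more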;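 further: inhibitors cause a drop in the FAM fluorescence signal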
Target sequence (Q92698 whole entry, looked up): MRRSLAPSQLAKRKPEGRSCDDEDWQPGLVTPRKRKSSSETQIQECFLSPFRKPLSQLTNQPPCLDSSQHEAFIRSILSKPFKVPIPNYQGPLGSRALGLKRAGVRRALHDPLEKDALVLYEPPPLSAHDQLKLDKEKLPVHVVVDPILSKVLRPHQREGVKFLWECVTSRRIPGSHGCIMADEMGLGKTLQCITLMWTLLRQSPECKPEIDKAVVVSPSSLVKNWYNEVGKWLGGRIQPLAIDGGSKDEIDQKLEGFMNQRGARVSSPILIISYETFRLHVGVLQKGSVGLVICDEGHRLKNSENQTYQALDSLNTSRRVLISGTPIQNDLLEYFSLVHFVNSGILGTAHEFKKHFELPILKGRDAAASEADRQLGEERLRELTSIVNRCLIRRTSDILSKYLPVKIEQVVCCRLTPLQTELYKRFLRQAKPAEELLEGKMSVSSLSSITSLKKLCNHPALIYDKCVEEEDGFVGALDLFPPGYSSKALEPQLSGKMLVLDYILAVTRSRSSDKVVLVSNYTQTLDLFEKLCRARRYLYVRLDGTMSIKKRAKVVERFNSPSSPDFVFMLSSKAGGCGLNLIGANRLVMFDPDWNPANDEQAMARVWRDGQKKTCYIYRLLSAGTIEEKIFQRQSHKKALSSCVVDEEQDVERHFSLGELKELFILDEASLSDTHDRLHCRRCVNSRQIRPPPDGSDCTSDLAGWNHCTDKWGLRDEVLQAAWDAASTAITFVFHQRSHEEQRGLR
Numbers stand for hits; ! = a repeat was not active.

For CC=Cc1ccc2n(c1=O)C[C@@H]1[C@@H](CO)[C@H](C(=O)NCCN3CCCCC3)N(C(C)=O)[C@H]21 (mixture of isomers) the results were RAD52 inh inactive, AF4-AF9 inh inactive, E-selectin induc inactive, Ecoli rRNA inh inactive and INS-1E GSIS act inactive.
For COc1cccc(Nc2nc(NCCO)nc(N3CCCC3)n2)c1 the results were RAD52 inh inactive, AF4-AF9 inh inactive, E-selectin induc inactive, Ecoli rRNA inh -25, INS-1E GSIS act inactive and RAD54 branch inactive.
Screening S=c1[nH]nc(-c2ccco2)n1/N=C/C(Cl)=C/c1ccccc1 returned RAD52 inh inactive, AF4-AF9 inh inactive, E-selectin induc inactive, Ecoli rRNA inh -36.4, INS-1E GSIS act inactive and RAD54 branch inactive.
Screening Cc1cc([N+](=O)[O-])nn1CC(=O)N/N=C/c1ccccc1F returned RAD52 inh inactive, E-selectin induc inactive, Ecoli rRNA inh inactive and INS-1E GSIS act inactive.
`COc1cccc(C(=O)Nc2ccc3c(c2)OC[C@H](C)N(CCc2ccccc2)C[C@@H](C)[C@@H](OC)CN(C)C3=O)c1` gave RAD52 inh inactive, AF4-AF9 inh inactive, E-selectin induc inactive, Ecoli rRNA inh -25!, INS-1E GSIS act inactive and RAD54 branch inactive.
`O=S(=O)(c1ccccc1)N1C[C@@H]2N[C@H](C1)C2c1ccc(-c2ccccc2)cc1` (stereo partly specified) gave RAD52 inh 73!, AF4-AF9 inh inactive, E-selectin induc inactive, Ecoli rRNA inh inactive and INS-1E GSIS act inactive.
Screening CCOC1=C2[C@H](c3ccc(C)cc3)N(S(=O)(=O)c3ccc(C)cc3)C[C@H]2n2c(=O)n(-c3ccccc3)c(=O)n2C1 returned RAD52 inh inactive, AF4-AF9 inh inactive, E-selectin induc inactive, Ecoli rRNA inh inactive, INS-1E GSIS act 52 and RAD54 branch inactive.
Screening CN(C)c1ccc(N=Cc2cccn2C)cc1 returned RAD52 inh inactive, AF4-AF9 inh 50, E-selectin induc inactive, Ecoli rRNA inh inactive, INS-1E GSIS act inactive and RAD54 branch inactive.
`COc1ccc(C2=NOC(C(=O)NCc3ccccn3)C2)cc1` (stereo unspecified) gave RAD54 branch inactive.
Screening C[C@@H]1CN([C@@H](C)CO)C(=O)c2cc(Br)cnc2O[C@H]1CN(C)C(=O)C1CC1 returned RAD52 inh inactive, AF4-AF9 inh inactive, E-selectin induc inactive, Ecoli rRNA inh inactive, INS-1E GSIS act 46! and RAD54 branch inactive.
O=C(NCc1ccc(F)cc1)[C@@H]1[C@@H](CO)[C@@H]2Cn3c(ccc(-c4cccnc4)c3=O)[C@H]1N2 was read as RAD52 inh inactive, AF4-AF9 inh inactive, E-selectin induc inactive, Ecoli rRNA inh inactive, INS-1E GSIS act inactive and RAD54 branch inactive.
Screening CCC(=O)Nc1ccc2c(c1)C(=O)N(C)[C@H]1CC[C@H](CC(=O)Nc3cccc(F)c3)O[C@@H]1CO2 returned RAD52 inh inactive, AF4-AF9 inh inactive, E-selectin induc inactive, Ecoli rRNA inh inactive, INS-1E GSIS act inactive and RAD54 branch inactive.
COc1ccc(CCNC(=O)C(=O)c2c(C)n(C)c3ccccc23)cc1OC was read as RAD52 inh inactive, AF4-AF9 inh inactive, Ecoli rRNA inh inactive, INS-1E GSIS act 46.0 and RAD54 branch inactive.
For CCCCc1c(-c2ccccc2OC)ncn1Cc1ccccc1F the results were RAD52 inh inactive, AF4-AF9 inh inactive, E-selectin induc inactive and Ecoli rRNA inh inactive.
For C/C=C/c1ccc2c(c1)O[C@H](CN(C)C(=O)Cc1ccccc1)[C@H](C)CN([C@@H](C)CO)S2(=O)=O the results were RAD52 inh inactive, AF4-AF9 inh inactive, E-selectin induc inactive, Ecoli rRNA inh inactive, INS-1E GSIS act inactive and RAD54 branch inactive.
For CCCNC(=O)Nc1ccc2c(c1)OC[C@@H](C)N(Cc1cccnc1)C[C@@H](C)[C@H](OC)CN(C)C2=O the results were RAD52 inh inactive, AF4-AF9 inh inactive, E-selectin induc inactive, Ecoli rRNA inh inactive, INS-1E GSIS act inactive and RAD54 branch inactive.
`CCN1[C@@H]2c3ccc(-c4ccc(F)cc4)c(=O)n3C[C@H]1[C@H](CO)[C@H]2C(=O)Nc1nccs1` gave RAD52 inh inactive, AF4-AF9 inh inactive, E-selectin induc inactive, Ecoli rRNA inh inactive, INS-1E GSIS act inactive and RAD54 branch inactive.
Screening Cc1ccc(S(=O)(=O)N2[C@@H](c3ccccc3F)C(C(=O)O)=CC[C@H]2c2cccs2)cc1 returned RAD52 inh inactive, AF4-AF9 inh inactive, E-selectin induc inactive, Ecoli rRNA inh -16 and RAD54 branch inactive.
CC(C)NC(=O)N(C)C[C@@H]1Oc2c(NC(=O)C3CC3)cccc2C(=O)N([C@H](C)CO)C[C@H]1C was read as RAD52 inh inactive, AF4-AF9 inh inactive, E-selectin induc inactive, Ecoli rRNA inh inactive, INS-1E GSIS act inactive and RAD54 branch inactive.
Cc1ccc(NC(=O)C2=C(c3ccccc3)S(=O)(=O)CCS2(=O)=O)cc1 was read as RAD52 inh inactive, AF4-AF9 inh inactive, Ecoli rRNA inh inactive and INS-1E GSIS act 155.
Screening COc1ccc(CN(C)C(=O)Cn2cc(C)c(=O)[nH]c2=O)cc1OC returned RAD52 inh inactive, AF4-AF9 inh inactive, E-selectin induc inactive, Ecoli rRNA inh inactive, INS-1E GSIS act 44 and RAD54 branch inactive.
O=C(C1CCCCC1)N1CC2(C1)[C@H](c1ccccc1)[C@H](CO)N2Cc1cncnc1 was read as RAD52 inh inactive, AF4-AF9 inh inactive, E-selectin induc inactive, Ecoli rRNA inh inactive and INS-1E GSIS act inactive.
For O=C1/C(=C/c2cccc(Cl)c2)SC(=S)N1CCC(=O)N1CCCCC1CCO (stereo unspecified) the results were RAD52 inh inactive, AF4-AF9 inh inactive, E-selectin induc inactive, Ecoli rRNA inh -21.9, INS-1E GSIS act inactive and RAD54 branch inactive.
`N#CC(C(=S)Nc1ccccc1)c1nc2ccccc2[nH]1` (stereo unspecified) gave RAD52 inh inactive, AF4-AF9 inh inactive, E-selectin induc inactive, Ecoli rRNA inh -38, INS-1E GSIS act inactive and RAD54 branch inactive.
For COc1ccc(S(=O)(=O)N(C)C[C@@H]2Oc3ccc(NC(=O)c4ccncc4)cc3C(=O)N([C@H](C)CO)C[C@H]2C)cc1 the results were RAD52 inh inactive, AF4-AF9 inh inactive, E-selectin induc 28, Ecoli rRNA inh inactive, INS-1E GSIS act inactive and RAD54 branch inactive.
`Cc1cc2[nH]c3c4ccccc4nc(C)c3c2cc1C` gave RAD52 inh 83, AF4-AF9 inh inactive, Ecoli rRNA inh inactive, INS-1E GSIS act 271 and RAD54 branch 91.
For O=C(c1cccc([N+](=O)[O-])c1)N1CCc2ccccc21 the results were RAD52 inh inactive, AF4-AF9 inh inactive, Ecoli rRNA inh inactive and RAD54 branch inactive.
For O=C(/C=C/c1ccc(Cl)cc1)NC1CC2CCC1C2 (stereo unspecified) the results were RAD52 inh inactive, AF4-AF9 inh inactive, E-selectin induc 35, Ecoli rRNA inh inactive, INS-1E GSIS act inactive and RAD54 branch inactive.
`CO[C@@H]1CN(C)C(=O)c2ccc(NC(=O)C3CCOCC3)cc2OC[C@H](C)N(Cc2cccnc2)C[C@@H]1C` gave RAD52 inh inactive, AF4-AF9 inh inactive, E-selectin induc inactive, Ecoli rRNA inh inactive, INS-1E GSIS act inactive and RAD54 branch inactive.
Screening COc1ccc(-c2csc(NC(=O)c3cccs3)c2C(=O)O)cc1OC returned RAD52 inh inactive, AF4-AF9 inh inactive, E-selectin induc inactive, Ecoli rRNA inh -34.3 and INS-1E GSIS act inactive.

Bioassay records: PubChem BioAssay, Broad Institute
